Measured values published in ChEMBL document CHEMBL2150954, “A novel, unusually efficacious duocarmycin carbamate prodrug that releases no residual byproduct” (J Med Chem, 2012).
Calls of active or inactive are those of the source. No cut-off for these calls is given here.

Experiments:
[1] = Half life in calf serum at 2 uM by RP-HPLC analysis; assay type: ADME, cell-free, Bos taurus; settings: cattle
[2] = Half life in human plasma at 1 ug/mL at pH 7 by HPLC analysis; assay type: ADME, cell-free
L1210 [3] = assay: Cytotoxicity against mouse L1210 cells; assay type: functional, cell-based
L1210 [4] = assay: Antitumor activity against mouse L1210 cells xenografted in DBA/2J mouse assessed as disease cure at 60 […], ip administered on day 1, 5 and 9 measured up to 250 days; assay type: functional, organism-based
L1210 [5] = assay: Antitumor activity against mouse L1210 cells xenografted in DBA/2J mouse assessed as disease cure at 500 […], ip administered on day 1, 5 and 9 measured up to 250 days; assay type: functional, organism-based
L1210 [6] = assay: Antitumor activity against mouse L1210 cells xenografted in DBA/2J mouse assessed as mean survival days at 100 ug/kg, ip administered on day 1, 5 and 9 relative to control; assay type: functional
L1210 [7] = assay: Antitumor activity against mouse L1210 cells xenografted in DBA/2J mouse assessed as mean survival days at 250 ug/kg, ip administered on day 1, 5 and 9 relative to control; assay type: functional
L1210 [8] = assay: Antitumor activity against mouse L1210 cells xenografted in DBA/2J mouse assessed as mean survival days at 500 ug/kg, ip administered on day 1, 5 and 9 relative to control; assay type: functional
Method in brief: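 Syngeneic L1210 cells (1 × 10⁶) given ip to B6D2F1 mice on day 0. Ten mice per group, randomised to vehicle control or treatment. Compound given in 100% DMSO ip on days 1, 5 and 9, with daily monitoring. T/C = total survival days of treated group ÷ total survival days of control × 100.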

L1210 [9] = assay: Antitumor activity against mouse L1210 cells xenografted in DBA/2J mouse assessed as disease cure at 250 […], ip administered on day 1, 5 and 9 measured up to 250 days; assay type: functional, organism-based
L1210 [10] = assay: Antitumor activity against mouse L1210 cells xenografted in DBA/2J mouse assessed as disease cure at 100 […], ip administered on day 1, 5 and 9 measured up to 250 days; assay type: functional, organism-based
L1210 [11] = assay: Antitumor activity against mouse L1210 cells xenografted in DBA/2J mouse assessed as mean survival days at 60 ug/kg, ip administered on day 1, 5 and 9 relative to control; assay type: functional
[12] = Drug degradation in NaHCO3/1:1 of DMF:H2O solution assessed as hydrolysis after 48 hrs; assay type: physicochemical; settings: NaHCO3 in 1:1 DMF:H2O solution; read-out: Drug degradation
[13] = Drug degradation in NaHCO3/MeOH solution assessed as hydrolysis after 24 hrs; assay type: physicochemical; settings: read-out: Drug degradation
[14] = Chemical stability of the compound in Et3N/CH2Cl2 solution after 48 hrs; assay type: physicochemical
[15] = Drug degradation in MeOH after 24 hrs in presence of 100 equiv BnNH2; assay type: physicochemical
[16] = Drug degradation in NaHCO3/1:1 of DMF:H2O solution assessed as hydrolysis after 24 hrs; assay type: physicochemical; settings: NaHCO3 in 1:1 DMF:H2O solution; read-out: Drug degradation
[17] = Drug degradation in 1:1 of TFA/CH2Cl2-4N HCl/EtOAc solution assessed as cleavage of Boc protecting group; assay type: physicochemical; settings: buffer
[18] = Chemical stability of the compound in NaHCO3/THF solution after 2 hrs; assay type: physicochemical
[19] = Drug degradation in DMAP/CH2Cl2 solution assessed as hydrolysis after 48 hrs; assay type: physicochemical; settings: read-out: Drug degradation
[20] = Chemical stability of the compound in DMAP/CH2Cl2 solution after 2 hrs; assay type: physicochemical
[21] = Chemical stability of the compound in NaHCO3/THF solution after 24 hrs; assay type: physicochemical
[22] = Drug degradation in NaHCO3/THF solution assessed as hydrolysis after 48 hrs; assay type: physicochemical; settings: read-out: Drug degradation
[23] = Chemical stability of the compound in Et3N/CH2Cl2 solution after 24 hrs; assay type: physicochemical
[24] = Chemical stability of the compound in Et3N/CH2Cl2 solution after 2 hrs; assay type: physicochemical
[25] = Drug degradation in NaHCO3/1:1 of THF:H2O solution assessed as hydrolysis after 24 hrs; assay type: physicochemical; settings: NaHCO3 in 1:1 THF:H2O solution; read-out: Drug degradation
[26] = Chemical stability in MeOH after 48 hrs in presence of 100 equiv BnSH and BnOH; assay type: physicochemical
Method in brief: (§1)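 Compound exposed to 100 equiv each of BnSH and BnOH in MeOH or THF at 23 °C for 48 h and monitored for cleavage.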

[27] = Chemical stability in THF after 48 hrs in presence of 100 equiv BnSH and BnOH; assay type: physicochemical; method in brief: as §1
[28] = Drug degradation in NaHCO3/1:1 of THF:H2O solution assessed as hydrolysis after 2 hrs; assay type: physicochemical; settings: NaHCO3 in 1:1 THF:H2O solution; read-out: Drug degradation
[29] = Drug degradation in NaHCO3/1:1 of THF:H2O solution assessed as hydrolysis after 48 hrs; assay type: physicochemical; settings: NaHCO3 in 1:1 THF:H2O solution; read-out: Drug degradation
[30] = Chemical stability in THF after 24 hrs in presence of BnNH2; assay type: physicochemical
[31] = Drug degradation in NaHCO3/MeOH solution assessed as hydrolysis after 2 hrs; assay type: physicochemical; settings: read-out: Drug degradation
[32] = Chemical stability of the compound in DMAP/CH2Cl2 solution after 24 hrs; assay type: physicochemical
[33] = Chemical stability of the compound in 1:1 of TFA/CH2Cl2-4N HCl/EtOAc solution for 48 hrs; assay type: physicochemical; settings: buffer
[34] = Drug degradation in NaHCO3/1:1 of DMF:H2O solution assessed as hydrolysis after 2 hrs; assay type: physicochemical; settings: NaHCO3 in 1:1 DMF:H2O solution; read-out: Drug degradation
[35] = Drug degradation in NaHCO3/MeOH solution assessed as hydrolysis after 48 hrs; assay type: physicochemical; settings: read-out: Drug degradation
L1210 [36] = assay: Antitumor activity against mouse L1210 cells xenografted in DBA/2J mouse assessed as disease cure at 1000 […], ip administered on day 1, 5 and 9 measured up to 250 days; assay type: functional, organism-based
[37] = Drug degradation in phosphate buffer assessed as cleavage over 4 weeks; assay type: physicochemical; settings: 672 h
Nucleic Acid = assay: Binding affinity to w794 DNA assessed as DNA alkylation by cell-free assay; assay type: nucleic-acid assay
L1210 [38] = assay: Antitumor activity against mouse L1210 cells xenografted in DBA/2J mouse assessed as disease cure at 300 […], ip administered on day 1, 5 and 9 measured up to 250 days; assay type: functional, organism-based
[39] = Chemical stability of the compound in 1:1 of TFA/CH2Cl2-4N HCl/EtOAc solution up to 72 hrs; assay type: physicochemical; settings: buffer
L1210 [40] = assay: Antitumor activity against mouse L1210 cells xenografted in DBA/2J mouse assessed as mean survival days at 3000 ug/kg, ip administered on day 1, 5 and 9 relative to control; assay type: functional
[41] = Fraction unbound in human plasma incubated over 48 hrs; assay type: ADME, cell-free
L1210 [42] = assay: Antitumor activity against mouse L1210 cells xenografted in DBA/2J mouse assessed as mean survival days at 1000 ug/kg, ip administered on day 1, 5 and 9 relative to control; assay type: functional
L1210 [43] = assay: Antitumor activity against mouse L1210 cells xenografted in DBA/2J mouse assessed as disease cure at 3000 […], ip administered on day 1, 5 and 9 measured up to 250 days; assay type: functional, organism-based
L1210 [44] = assay: Antitumor activity against mouse L1210 cells xenografted in DBA/2J mouse assessed as mean survival days at 9000 ug/kg, ip administered on day 1, 5 and 9 relative to control; assay type: functional
L1210 [45] = assay: Antitumor activity against mouse L1210 cells xenografted in DBA/2J mouse assessed as mean survival days at 300 ug/kg, ip administered on day 1, 5 and 9 relative to control; assay type: functional
L1210 [46] = assay: Antitumor activity against mouse L1210 cells xenografted in DBA/2J mouse assessed as disease cure at 9000 […], ip administered on day 1, 5 and 9 measured up to 250 days; assay type: functional, organism-based

## Br.COC(=O)c1c(C)[nH]c2c(OC(=O)N3CCN(C)CC3)cc3c(c12)[C@H](CBr)CN3C(=O)c1cc2cc(OC)c(OC)c(OC)c2[nH]1 [PIBROZELESIN HYDROBROMIDE]
[1]
  half-life at 2 µM: 20 h

## CCN(CC)c1ccc2cc(C(=O)Nc3ccc4[nH]c(C(=O)N5C[C@@H](CCl)c6c5cc(OC(=O)Nc5ccccc5)c5[nH]cc(C)c65)cc4c3)oc2c1 [CARZELESIN]
[2]
  half-life at 1 ug/mL: < 1 h

## Nc1cccc2c1C(=O)C=C1N(C(=O)c3cc4cc(NC(=O)c5cc6ccccc6[nH]5)ccc4[nH]3)CC3CC123 (racemic)
L1210 [3]
  IC50: 0.21 nM

## CC(C)(C)OC(=O)N1C[C@H](CCl)c2c1cc1c3c(cccc23)NC(=O)O1
L1210 [3]
  IC50: 5800 nM

## O=C1Nc2cccc3c4c(cc(c23)O1)N(C(=O)c1cc2cc(NC(=O)c3cc5ccccc5[nH]3)ccc2[nH]1)C[C@@H]4CCl
L1210 [3]
  IC50: 40 nM

## O=C(Nc1ccc2[nH]c(C(=O)N3C[C@@H](CCl)c4c3cc(O)c3ccccc43)cc2c1)c1cc2ccccc2[nH]1 [SECO-CBI-INDOLE]
L1210 [4]
  Activity: inactive
L1210 [5]
  Activity: inactive
L1210 [6]
  T/C: 36%
L1210 [7]
  T/C: 21%
L1210 [8]
  T/C: 17%
L1210 [9]
  Activity: inactive
L1210 [10]
  Activity: inactive
L1210 [11]
  T/C: 197%

## COc1c(O)c2c(c3cc(C(=O)N4CCc5c4c(O)c(OC)c4[nH]c(C(=O)N6C[C@@H]7C[C@]78C6=CC(=O)c6[nH]cc(C)c68)cc54)[nH]c13)CCN2C(N)=O
L1210 [3]
  IC50: 0.02 nM

## CC(C)(C)OC(=O)N1C[C@@H](CCl)c2c1cc1c3c(cccc23)NC(=O)O1
[12]
  degraded at 48 h: 19%
[13]
  degraded at 24 h: 74%
[14]
  Stability: Stable
[15]
  Drug degradation: Active
[16]
  degraded at 24 h: 12%
[17]
  Drug degradation: Active
[18]
  Stability: Stable
[19]
  degraded at 48 h: 12%
[20]
  Stability: Stable
[21]
  Stability: Stable
[22]
  degraded at 48 h: 7%
[23]
  Stability: Stable
[24]
  Stability: Stable
[25]
  degraded at 24 h: 4%
[26]
  Stability: Stable
[27]
  Stability: Stable
[28]
  degraded at 2 h: < 4%
[29]
  degraded at 48 h: 9%
[30]
  Stability: Stable
[31]
  degraded at 2 h: 18%
[32]
  Stability: Stable
[33]
  Stability: Stable
L1210 [3]
  IC50: 4900 nM
[34]
  degraded at 2 h: 7%
[35]
  degraded at 48 h: 100%

## O=C1Nc2cccc3c4c(cc(c23)O1)N(C(=O)c1cc2cc(NC(=O)c3cc5ccccc5[nH]3)ccc2[nH]1)C[C@H]4CCl
L1210 [36]
  Activity: inactive
[37]
  Drug degradation: Not Active
Nucleic Acid
  Activity: inactive
L1210 [38]
  Activity: inactive
[39]
  Stability: Stable
L1210 [40]
  T/C: >310%
[41]
  fraction unbound at 48 h: 0.05
L1210 [42]
  T/C: >275%
L1210 [43]
  Activity: inactive
L1210 [44]
  T/C: >980%
L1210 [45]
  T/C: 140%
L1210 [3]
  IC50: 6.6 nM
L1210 [46]
  Activity: Active
